Source: ChEMBL document CHEMBL3797027, “Potent anti-proliferative actions of a non-diuretic glucosamine derivative of ethacrynic acid” (Bioorg Med Chem Lett, 2016)
The source made the active and inactive calls. The calls are words filed in the database; no cut-off is given here.

Tests used:
MDA-MB-231 [1] = experiment: Induction of ROS generation in human MDA-MB-231 cells at 20 and 40 uM incubated for 3 hrs after pre-incubation with 3 mM NAC for 1 hr by DCFDA staining based flow cytometry; format: functional, cell-based
In short: (§1)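 Cells were exposed for 3 h to compound, or to 25 µM H2O2 as positive control. Where indicated, 3 mM N-acetylcysteine was given 1 h before treatment. Pellets were stained with DCF-DA for 30 min, and intracellular ROS was read as fluorescence shift by flow cytometry against untreated controls.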

MDA-MB-231 [2] = experiment: Induction of ROS generation in human MDA-MB-231 cells at 20 and 40 uM incubated for 3 hrs by DCFDA staining based fluorescence microscopy; format: functional, cell-based
In short: (§2)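 After 3 h exposure at different concentrations, DCFH-DA fluorescence was imaged by fluorescence microscopy. H2O2 (25 µM) served as positive control. In some wells, cells were pretreated with 3 mM N-acetylcysteine before compound addition.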

MDA-MB-231 [3] = experiment: Induction of ROS generation in human MDA-MB-231 cells at 20 and 40 uM incubated for 3 hrs after pre-incubation with 3 mM NAC for 1 hr by DCFDA staining based fluorescence microscopy; format: functional, cell-based; in short: as §2
NCI-H1299 [4] = experiment: Increase in PUMA protein expression in p53 deficient human H1299 cells at 10 to 40 uM by Western blot method; format: functional, cell-based
In short: (§3)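 H1299 (p53-null), HCT116 (p53 wild type) and MDA-MB-231 (p53 mutant) cells were treated, then lysates were immunoblotted for p53, p21, PUMA and PARP. β-Actin served as loading control.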

NCI-H1299 [5] = experiment: Increase in cleaved PARP protein expression in p53 deficient human H1299 cells at 10 to 40 uM by Western blot method; format: functional, cell-based; in short: as §3
HCT-116 [6] = experiment: Increase in p53 protein expression in wild type p53 expressing human HCT116 cells at 10 to 40 uM by Western blot method; format: functional, cell-based; in short: as §3
HCT-116 [7] = experiment: Increase in p21'cip1 protein expression in wild type p53 expressing human HCT116 cells at 10 to 40 uM by Western blot method; format: functional, cell-based; in short: as §3
MDA-MB-231 [8] = experiment: Increase in p21'cip1 protein expression in p53 mutant expressing human MDA-MB-231 cells at 10 to 40 uM by Western blot method; format: functional, cell-based; in short: as §3
MDA-MB-231 [9] = experiment: Increase in PUMA protein expression in p53 mutant expressing human MDA-MB-231 cells at 10 to 40 uM by Western blot method; format: functional, cell-based; in short: as §3
MDA-MB-231 [10] = experiment: Increase in cleaved PARP protein expression in p53 mutant expressing human MDA-MB-231 cells at 10 to 40 uM by Western blot method; format: functional, cell-based; in short: as §3
MDA-MB-231 [11] = experiment: Induction of cell cycle arrest in p53 mutant expressing human MDA-MB-231 cells assessed as accumulation at G2/M phase incubated for 24 hrs by propidium iodide staining based flow cytometry; format: functional
Mus musculus [12] = experiment: Toxicity in mouse assessed as induction of tremors at 120 mg/kg/week for 2 weeks; format: organism-based; settings: in vivo, 336 h
Mus musculus [13] = experiment: Toxicity in mouse assessed as induction of lethargy at 120 mg/kg/week for 2 weeks; format: organism-based; settings: in vivo, 336 h
Mus musculus [14] = experiment: Toxicity in mouse assessed as induction of paralysis at 120 mg/kg/week for 2 weeks; format: organism-based; settings: in vivo, 336 h
Mus musculus [15] = experiment: Toxicity in mouse assessed as induction of weight loss at 120 mg/kg/week for 2 weeks; format: organism-based; settings: in vivo, 336 h
Mus musculus [16] = experiment: Toxicity in mouse assessed as induction of diarrhea at 120 mg/kg/week for 2 weeks; format: organism-based; settings: in vivo, 336 h
Mus musculus [17] = experiment: Toxic diuretic effect in 12 hrs fasted CD1 mouse assessed as increase in urine output at 10 mg/kg, ip measured 0 to 6 hrs post dose relative to untreated control; format: toxicity, organism-based; settings: in vivo
In short: (§4)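 Female CD-1 mice fasted 12 h, then given compound IP at 10 mg/kg in PEG/EtOH/H2O (54:14:32). Vehicle control group included. Mice were housed singly in metabolic cages with free access to water. Voided urine was collected in graduated tubes under the cages over 0–6 h and 6–24 h after injection.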

Mus musculus [18] = experiment: Toxic diuretic effect in 12 hrs fasted CD1 mouse assessed as increase in urine output at 10 mg/kg, ip measured 6 to 24 hrs post dose relative to untreated control; format: toxicity, organism-based; settings: in vivo; in short: as §4
[19] = Cytotoxic activity against human H1299 cells assessed as inhibition of cell proliferation incubated for 72 hrs by MTT assay; format: functional, cell-based; settings: NCI-H1299, 72 h
In short: (§5)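 MTT cell survival assay. IC50 is the concentration that inhibits tumour cell proliferation by 50%, read from cell survival curves. Values are given as mean ± SD of three independent experiments.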

[20] = Cytotoxic activity against human GBM10 cells assessed as inhibition of cell proliferation incubated for 72 hrs by MTT assay; format: functional, cell-based; settings: GBM10, 72 h; in short: as §5
[21] = Cytotoxic activity against human SKBR3 cells assessed as inhibition of cell proliferation incubated for 72 hrs by MTT assay; format: functional, cell-based; settings: SK-BR-3, 72 h; in short: as §5
MDA-MB-468 [22] = experiment: Cytotoxic activity against human MDA-MB-468 cells assessed as inhibition of cell proliferation incubated for 72 hrs by MTT assay; format: functional, cell-based; settings: MDA-MB-468, 72 h; in short: as §5
[23] = Cytotoxic activity against human HT1080 cells assessed as inhibition of cell proliferation incubated for 72 hrs by MTT assay; format: functional, cell-based; settings: HT-1080, 72 h; in short: as §5
[24] = Potency index, ratio of IC50 for ethacrynic acid to IC50 for test compound for cytotoxic activity against human H1299 cells assessed as inhibition of cell proliferation incubated for 72 hrs by MTT assay; format: functional
In short: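 Index is the reference IC50 divided by the test IC50. Both IC50s were taken from MTT cell survival curves, each as mean ± SD of three independent experiments.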

MDA-MB-231 [25] = experiment: Potency index, ratio of IC50 for ethacrynic acid to IC50 for test compound for cytotoxic activity against human MDA-MB-231 cells assessed as inhibition of cell proliferation incubated for 72 hrs by MTT assay; format: functional
MDA-MB-468 [26] = experiment: Potency index, ratio of IC50 for ethacrynic acid to IC50 for test compound for cytotoxic activity against human MDA-MB-468 cells assessed as inhibition of cell proliferation incubated for 72 hrs by MTT assay; format: functional
MCF7 = experiment: Potency index, ratio of IC50 for ethacrynic acid to IC50 for test compound for cytotoxic activity against human MCF7 cells assessed as inhibition of cell proliferation incubated for 72 hrs by MTT assay; format: functional
MDA-MB-231 [27] = experiment: Reduction in cellular total thiol levels in human MDA-MB-231 cells at 40 uM incubated for 3 hrs by Ellman's reagent based assay; format: functional
In short: (§6)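 Cells exposed to 0–40 µM compound for 3 h, then trypsinized. Total thiols in cell extracts were quantified with Ellman's reagent.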

HCT-116 [28] = experiment: Reduction in cellular total thiol levels in human HCT116 cells incubated for 3 hrs by Ellman's reagent based assay; format: functional, cell-based; in short: as §6
[29] = Cytotoxic activity against human MCF10A cells assessed as inhibition of cell proliferation incubated for 72 hrs by MTT assay; format: cell-based; settings: mcf-10a; in short: as §5
NCI-H1299 [30] = experiment: Reduction in cellular total thiol levels in human H1299 cells incubated for 3 hrs by Ellman's reagent based assay; format: functional, cell-based; in short: as §6
HCT-116 [31] = experiment: Induction of ROS generation in human HCT116 cells at 20 and 40 uM incubated for 3 hrs by DCFDA staining based flow cytometry; format: functional, cell-based; in short: as §1
MDA-MB-231 [32] = experiment: Induction of ROS generation in human MDA-MB-231 cells at 20 and 40 uM incubated for 3 hrs by DCFDA staining based flow cytometry; format: functional, cell-based; in short: as §1

C=C(CC)C(=O)c1ccc(OCC(=O)N[C@@H]2[C@@H](O)[C@H](O)[C@@H](CO)O[C@H]2O)c(Cl)c1Cl
Activity (MDA-MB-231 [1]): inactive | Activity (MDA-MB-231 [2]): Active | Activity (MDA-MB-231 [3]): inactive | Activity (NCI-H1299 [4]): Active | Activity (NCI-H1299 [5]): Active | Activity (HCT-116 [6]): Active | Activity (HCT-116 [7]): Active | Activity (MDA-MB-231 [8]): Active | Activity (MDA-MB-231 [9]): Active | Activity (MDA-MB-231 [10]): Active | Activity (MDA-MB-231 [11]): Dose-dependent effect | Activity (Mus musculus [12]): Non-toxic | Activity (Mus musculus [13]): Non-toxic | Activity (Mus musculus [14]): Non-toxic | Activity (Mus musculus [15]): Non-toxic | Activity (Mus musculus [16]): Non-toxic | Activity (Mus musculus [17]): Non-toxic | Activity (Mus musculus [18]): Non-toxic | IC50 [19]: 11.5 µM | IC50 [20]: 15.2 µM | IC50 [21]: 16.1 µM | IC50 (MDA-MB-468 [22]): 18.4 µM | IC50 [23]: 16.3 µM | Ratio IC50 [24]: 3 | Ratio IC50 (MDA-MB-231 [25]): 3 | Ratio IC50 (MDA-MB-468 [26]): 3 | Ratio IC50 (MCF7): 3 | Imax (MDA-MB-231 [27]): 58% | Activity (HCT-116 [28]): Dose-dependent effect | Activity [29]: Non-toxic | Activity (NCI-H1299 [30]): Dose-dependent effect | Activity (HCT-116 [31]): Active | Activity (MDA-MB-231 [32]): Active
